Assay outcomes deposited in PubChem by several laboratories.
Cl transport mod – KCC2 cotransporter modulators, thallium flux, primary screen, cell-based, HEK293 KCC2, FluoZin-2 fluorescence, MLSMR | actives 2.2% (n = 190,000) | B-score of Tl+ flux slope (higher = more flux/activation; lower = inhibition) at 10 µM | AID 1456, 2008 | Solute carrier family 12 member 5 (Homo sapiens), Q9H2X9 | KCC2 cells, thallium flux FluoZin-2 fluorescence;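 active means thallium flux slope and its plate-corrected score both differing from the plate sample mean at a set confidence after two filtering rounds, in either direction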;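 further: slope of fluorescence scaled to starting intensity during 10 to 20 s after thallium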
Target sequence (Q9H2X9 whole entry, looked up): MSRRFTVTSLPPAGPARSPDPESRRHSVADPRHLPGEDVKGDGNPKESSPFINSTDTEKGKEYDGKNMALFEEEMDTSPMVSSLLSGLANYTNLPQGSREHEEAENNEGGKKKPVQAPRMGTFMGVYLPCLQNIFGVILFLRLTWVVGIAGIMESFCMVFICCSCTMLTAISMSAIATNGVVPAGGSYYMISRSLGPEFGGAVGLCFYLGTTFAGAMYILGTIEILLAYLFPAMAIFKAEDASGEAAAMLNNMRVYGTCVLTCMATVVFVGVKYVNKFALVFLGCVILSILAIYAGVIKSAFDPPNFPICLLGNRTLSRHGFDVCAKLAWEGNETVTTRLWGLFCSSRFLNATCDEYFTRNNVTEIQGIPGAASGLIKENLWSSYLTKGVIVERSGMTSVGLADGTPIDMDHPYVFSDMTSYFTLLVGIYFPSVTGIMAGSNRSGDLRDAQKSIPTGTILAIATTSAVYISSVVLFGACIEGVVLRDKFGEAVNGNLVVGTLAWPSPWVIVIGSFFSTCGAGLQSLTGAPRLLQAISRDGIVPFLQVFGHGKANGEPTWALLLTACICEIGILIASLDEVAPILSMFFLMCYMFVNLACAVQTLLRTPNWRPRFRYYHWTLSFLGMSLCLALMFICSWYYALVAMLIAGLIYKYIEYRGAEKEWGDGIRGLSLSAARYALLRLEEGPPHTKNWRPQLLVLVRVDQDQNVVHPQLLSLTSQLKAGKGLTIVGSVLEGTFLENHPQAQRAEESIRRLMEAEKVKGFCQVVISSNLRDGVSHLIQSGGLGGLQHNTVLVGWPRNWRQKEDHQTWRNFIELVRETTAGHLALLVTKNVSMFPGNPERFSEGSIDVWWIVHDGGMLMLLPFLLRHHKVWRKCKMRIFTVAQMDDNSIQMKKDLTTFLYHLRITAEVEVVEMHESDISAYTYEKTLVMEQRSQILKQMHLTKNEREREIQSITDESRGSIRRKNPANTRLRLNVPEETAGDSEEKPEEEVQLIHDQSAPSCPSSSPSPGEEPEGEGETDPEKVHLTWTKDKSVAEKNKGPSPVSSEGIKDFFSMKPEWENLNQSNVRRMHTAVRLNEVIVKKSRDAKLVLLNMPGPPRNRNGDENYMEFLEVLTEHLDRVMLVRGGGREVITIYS
KCNQ1 pot – potentiators or activators of KCNQ1 channel, primary screen, cell-based, thallium flux, high-throughput | Potassium voltage-gated channel subfamily KQT member 1 (Homo sapiens), P51787 | CHO-K1 KCNQ1, thallium flux FluxOR fluorescence; hits give high values | B-score at 10 µM | actives 0.35% (n = 310,000) | AID 2648, 2010;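 active means fluorescence ratio B-score, a plate-corrected score, at least three library SD, with initial intensity B-score within 5 SD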
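System: Stable KCNQ1 CHO-K1 line | Incubation: 90 min dye loading and 20 min compound exposure, both at room temperature | Measure: Ratio B score | Medium: Assay buffer for compound exposure, DMSO matched across wells | Compound dosing: Single-concentration screen | Probe or stimulus: K+/Tl+ depolarizing stimulus | Measured by: Kinetic FluxOR fluorescence, 10 s baseline plus 110 s post-stimulus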
KCNK9 inh – KCNK9 potassium channel inhibitors, primary screen, HEK293 cells, thallium flux. B-score at 10 µM. FluxOR thallium flux fluorescence; hits give low values. actives 1.2% (n = 310,000). Potassium channel subfamily K member 9 (Homo sapiens), Q9NPC2. AID 488922, 2010;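 active means ratio B-score over 3 SD below the library mean, with starting fluorescence within 5 SD of its mean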;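 further: negative B-score means less thallium flux so channel inhibition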
hERG rescue – hERG rescue from dofetilide block, primary screen, cell-based, CHO-hERG, FluxOR thallium flux, dofetilide IC70 | Voltage-gated inwardly rectifying potassium channel KCNH2 (Homo sapiens), Q12809 | dofetilide IC70 present | activation (rescue from dofetilide block), less the hit threshold, % at 10 µM | actives 0.51% (n = 310,000) | AID 1511, 2009;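 active means activation above the mean of controls blocked by dofetilide plus 5 SD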;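 further: thallium influx through hERG after potassium depolarization seen as dye fluorescence rise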
KCNK3 inh – human KCNK3 channel inhibitors, primary screen, CHO cells, FluxOR thallium flux, B-score. Potassium channel subfamily K member 3 (Homo sapiens), O14649. FluxOR fluorescence; hits give low values. B-score at 10 µM. actives 0.84% (n = 340,000);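 active means B-score under library mean minus 4 SD, starting fluorescence ratio at most library mean plus 5 SD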;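 further: more negative B-score means stronger inhibition of thallium flux through KCNK3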
KCNQ1 inh – inhibitors of human KCNQ1 channel, primary screen, cell-based, thallium flux, high-throughput; Potassium voltage-gated channel subfamily KQT member 1 (Homo sapiens), P51787; CHO-K1 KCNQ1, FluxOR thallium flux fluorescence; hits give high values; B-score at 10 µM; actives 1.3% (n = 310,000);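 active means compounds whose thallium flux B-score, printed positive for inhibition, exceeds three library SD while starting fluorescence stays within three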;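 further: channel opened by potassium depolarization with thallium stimulus after 20 min compound exposure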
KCNK3 confirm – retest of human KCNK3 channel inhibitors, confirmation, CHO cells, FluxOR thallium flux, triplicate | FluxOR fluorescence; 0% buffer, 100% carvedilol maximal block | AID 651638, 2012 | actives 99% (n = 2,400) | shares compounds with KCNK3 inh | ratio percent of control, % at 10 µM;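 active means ratio percent of control, averaged over triplicates, above buffer control mean plus 5 SD, cut at about 64% in these data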;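 further: ratio is the fluorescence rise from min to max over baseline after thallium stimulus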
KCNK3 uninduced – thallium flux inhibition in non-induced cells, primary screen, counter-screen for KCNK3 inhibitor project, cell-based, non-induced KCNK3 line, FluxOR thallium, triplicate; shares compounds with KCNK3 inh; non-induced KCNK3 parental cells; hits give low values; thallium flux ratio (lower = more inhibition) at 10 µM; actives 40% (n = 2,400);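 active means thallium flux ratio, averaged over three wells, more than 5 SD below the buffer control mean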;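 further: host cells are CHO cells without KCNK3 induction; ratio is peak minus trough fluorescence over baseline then normalized to buffer controls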
The depositor's hits bear a star; i = inactive; x = not tested or not shown. Compounds with a hit are over-represented: about 4.1% of the library has one in this group of screens.

SMILES	Cl transport mod	KCNQ1 pot	KCNK9 inh	hERG rescue	KCNK3 inh	KCNQ1 inh	KCNK3 confirm	KCNK3 uninduced
OC1(c2cccc(C(F)(F)F)c2)CCN(c2ncnc3c2[nH]c2ccc(F)cc23)CC1	x	x	x	x	-11.9*	x	131.7*	i
COc1ccc(-c2[nH]ncc2N=Nc2ccccc2)cc1	0.67	i	i	-9.8	-9.22*	i	88.3*	i
CCn1nc(C(=O)OCC(=O)NCC(C)C)c2ccccc2c1=O	-0.535	i	i	-13.4	i	i	x	x
COc1nnc(-c2ccc(N3CCOCC3)c(NC(=O)C3CCCCC3)c2)c2ccccc12	-0.617	i	i	-13.2	i	i	x	x
CCN(c1ccccc1)S(=O)(=O)c1ccc(C(=O)NCC(=O)Nc2ccc(F)c(F)c2F)cc1	x	x	x	x	i	x	x	x
C/C(=N\Nc1cc(C(F)(F)F)ccc1Cl)c1ccncc1	x	i	i	-4.8	-9.74*	i	110.3*	i
CC1CCN(C(=O)Nc2cccc(NC(=O)N3CCC(C)CC3)c2)CC1	0.00285	i	i	1.3	-8.96*	i	111.7*	i
COc1cc(OC)c(OC)cc1/C=C1\CC(C)C/C(=C\c2cc(OC)c(OC)cc2OC)C1=O (centres undefined)	x	i	i	-7.3	-13.6*	8*	154.3*	0.066*
COc1ccc2[nH]c3c(c2c1)CCN1C(=O)C(CC(=O)NCCC2=CCCCC2)C[C@H](C(=O)N2CCCCC2)[C@@]31CCc1ccccc1 (some centres undefined)	x	x	x	x	i	x	x	x
Cc1cc(C(=O)CSc2ccccc2)cc(C)c1O	x	i	i	-11.3	i	i	x	x
NC(=Nc1ccccc1)N(c1ccccc1)c1ccccc1	x	x	x	x	i	x	x	x
O=S(Cc1ccc(Cl)cc1)c1ccccc1 (centres undefined)	x	x	x	x	i	x	x	x
Cc1nn(C(C)(C)C)c(OC(=O)c2cccs2)c1Sc1ccccc1	-0.00327	i	-8.06*	-7.6	-12.2*	i	101.0*	i
CC1(c2ccccc2)C(C#N)C(=O)NC(=O)C1C#N (centres undefined)	x	x	x	x	i	x	x	x
O=C(Cc1cccc(NC(=O)C2CCN(S(=O)(=O)c3cccc([N+](=O)[O-])c3)CC2)c1)Nc1cccc(C(=O)N2CCCCC2)c1	x	x	x	x	i	x	x	x
Cc1ccc(Nc2nc(N)nc(COC(=O)C3=COCCO3)n2)cc1	x	x	x	x	i	x	x	x
CCOC(=O)N1CCC(N2Cc3cccc(C(=O)NC(C)c4ccc5c(c4)OCCO5)c3C2=O)CC1 (centres undefined)	-1.35	i	i	-14.3	-13.1*	i	100.7*	i
O=C(Nc1ccccc1)C1=C(O)CC(c2ccoc2)CC1=Nc1ccccc1 (centres undefined)	1.02	i	i	-7.6	-8.84*	i	113.0*	0.155*
O=C(Nc1ccccc1N1CCN(C(=O)c2ccc(Cl)cc2)CC1)c1cc2ccccc2o1	x	i	i	-5.8	-12.3*	i	121.0*	0.143*
Cc1ccc(-c2nnc(COC(=O)c3cccs3)o2)cc1	x	i	i	-7.4	i	i	x	x
N#CC1=C(N)NC(SCC(=O)Nc2ccccc2)=C(C#N)C12CCCCC2	x	i	i	-7.4	-9.48*	i	106.0*	0.139*
C=CCn1c(C)cc(C(=O)COc2ccc(N(C)S(=O)(=O)c3ccc(NC(C)=O)cc3)cc2)c1C	x	x	x	x	-11.9*	x	105.3*	i
Cc1nn(Cc2ccccc2Cl)c(C)c1NC(=O)NC12CC3CC(CC(C3)C1)C2	0.327	i	i	-9.0	-8.87*	i	119.0*	0.144*
CC(C)N(Cc1ccccc1)C(=S)NC1CCCCC1	-0.8	i	i	-9.8	-8.86*	i	111.3*	i
Oc1ccccc1C1CC(c2cccs2)=NC(c2ccc(Cl)cc2)N1 (centres undefined)	0.983	i	i	-5.9	i	i	x	x
SMILES	Cl transport mod	KCNQ1 pot	KCNK9 inh	hERG rescue	KCNK3 inh	KCNQ1 inh	KCNK3 confirm	KCNK3 uninduced
COc1ccc(CNn2c(-c3cccs3)nc3ccccc3c2=O)cc1OC	-0.135	i	i	-17.3	-9.27*	i	91.3*	i
O=C(NCC1CCCO1)C(=O)N/N=C/c1cccc(Cl)c1 (centres undefined)	x	i	i	-6.6	i	i	x	x
COCc1c(C(=O)N2CCc3ccccc32)oc2ccccc12	x	i	i	-4.0	-10.6*	i	86.3*	i
COc1ccccc1NC(=S)NCCC(c1ccccc1)c1ccccc1	-0.278	i	i	-2.1	i	i	x	x
N#Cc1cn(CCCOc2ccccc2)c2ccccc12	0.082	i	i	-7.0	-9.47*	i	115.0*	0.14*
Cc1ccc(NC(=O)c2ccc(Cl)c(S(=O)(=O)N3CCc4ccccc43)c2)nc1	x	x	x	x	-11.5*	x	144.3*	0.133*
c1ccc(CNc2nc(N3CCN(Cc4ccccc4)CC3)nc3ccccc23)cc1	-0.684	i	i	-28.0	-10.1*	12*	113.3*	i
O=[N+]([O-])c1c(Nc2ccccc2O)ccc2nonc12	0.838	i	i	-1.1	i	i	x	x
CC(C)C[C@H]1CNC(=S)N1CC1CCN(CC2CCC(C(C)(C)C)CC2)CC1 (some centres undefined)	x	x	x	x	i	x	x	x
Cc1ccc(N(CC(=O)NC2CCCCC2)C(=O)CCC(=O)Nc2nccs2)cc1	x	i	i	-9.0	i	i	x	x
